Source: ChEMBL document CHEMBL1152987, “Emergence of the quinolone resistance-mediating gene aac(6')-Ib-cr in extended-spectrum-beta-lactamase-producing Klebsiella isolates collected in Slovenia between 2000 and 2005” (2007)

What was measured:
Format in all cases: functional
[1] = test system: Klebsiella; test: Antimicrobial activity against extended-spectrum-beta-lactamase-producing Klebsiella transconjugant TK3 isolate expressing quinolone resistance-mediating gene aac(6')-Ib-cr by Etest
Procedure, shortened: (§1)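 Transconjugants came from broth-free matings of Klebsiella donors with E. coli J53 Azr on brain heart infusion agar. Selection was for 24 h at 37°C on LB agar with sodium azide 150 μg/ml plus ampicillin 100, tetracycline 10, trimethoprim 25 or chloramphenicol 30 μg/ml, then replica plating ± ciprofloxacin 0.01 μg/ml. MICs were read by Etest per the manufacturer's instructions.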

[2] = test system: Klebsiella; test: Antimicrobial activity against extended-spectrum-beta-lactamase-producing Klebsiella transconjugant TK14 isolate expressing quinolone resistance-mediating gene aac(6')-Ib-cr by Etest; procedure, shortened: as §1
[3] = test system: Klebsiella; test: Antimicrobial activity against extended-spectrum-beta-lactamase-producing Klebsiella transconjugant TK7 isolate expressing quinolone resistance-mediating gene aac(6')-Ib-cr by Etest; procedure, shortened: as §1
[4] = test system: Klebsiella; test: Antimicrobial activity against extended-spectrum-beta-lactamase-producing Klebsiella transconjugant TK16 isolate expressing quinolone resistance-mediating gene aac(6')-Ib-cr by Etest; procedure, shortened: as §1
[5] = test system: Klebsiella; test: Antimicrobial activity against extended-spectrum-beta-lactamase-producing Klebsiella transconjugant TK11 isolate expressing quinolone resistance-mediating gene aac(6')-Ib-cr by Etest; procedure, shortened: as §1
[6] = test system: Klebsiella; test: Antimicrobial activity against extended-spectrum-beta-lactamase-producing Klebsiella transconjugant TK1 isolate expressing quinolone resistance-mediating gene aac(6')-Ib-cr by Etest; procedure, shortened: as §1
[7] = test system: Klebsiella; test: Antimicrobial activity against extended-spectrum-beta-lactamase-producing Klebsiella transconjugant TK13 isolate expressing quinolone resistance-mediating gene aac(6')-Ib-cr by Etest; procedure, shortened: as §1
[8] = test system: Klebsiella; test: Antimicrobial activity against extended-spectrum-beta-lactamase-producing Klebsiella transconjugant TK19 isolate expressing quinolone resistance-mediating gene aac(6')-Ib-cr by Etest; procedure, shortened: as §1
[9] = test system: Klebsiella; test: Antimicrobial activity against extended-spectrum-beta-lactamase-producing Klebsiella transconjugant TK2 isolate expressing quinolone resistance-mediating gene aac(6')-Ib-cr by Etest; procedure, shortened: as §1
[10] = test system: Klebsiella; test: Antimicrobial activity against extended-spectrum-beta-lactamase-producing Klebsiella transconjugant TK6 isolate expressing quinolone resistance-mediating gene aac(6')-Ib-cr by Etest; procedure, shortened: as §1
[11] = test system: Klebsiella; test: Antimicrobial activity against extended-spectrum-beta-lactamase-producing Klebsiella transconjugant TK23 isolate expressing quinolone resistance-mediating gene aac(6')-Ib-cr by Etest; procedure, shortened: as §1
[12] = test system: Klebsiella; test: Antimicrobial activity against extended-spectrum-beta-lactamase-producing Klebsiella transconjugant TK15 isolate expressing quinolone resistance-mediating gene aac(6')-Ib-cr by Etest; procedure, shortened: as §1
[13] = test system: Klebsiella; test: Antimicrobial activity against extended-spectrum-beta-lactamase-producing Klebsiella transconjugant TK9 isolate expressing quinolone resistance-mediating gene aac(6')-Ib-cr by Etest; procedure, shortened: as §1
[14] = test system: Klebsiella; test: Antimicrobial activity against extended-spectrum-beta-lactamase-producing Klebsiella transconjugant TK8 isolate expressing quinolone resistance-mediating gene aac(6')-Ib-cr by Etest; procedure, shortened: as §1
[15] = test system: Klebsiella; test: Antimicrobial activity against extended-spectrum-beta-lactamase-producing Klebsiella transconjugant TK24 isolate expressing quinolone resistance-mediating gene aac(6')-Ib-cr by Etest; procedure, shortened: as §1
[16] = test system: Klebsiella; test: Antimicrobial activity against extended-spectrum-beta-lactamase-producing Klebsiella transconjugant TK10 isolate expressing quinolone resistance-mediating gene aac(6')-Ib-cr by Etest; procedure, shortened: as §1
[17] = test system: Klebsiella; test: Antimicrobial activity against extended-spectrum-beta-lactamase-producing Klebsiella transconjugant TK4 isolate expressing quinolone resistance-mediating gene aac(6')-Ib-cr by Etest; procedure, shortened: as §1
[18] = test system: Klebsiella; test: Antimicrobial activity against extended-spectrum-beta-lactamase-producing Klebsiella transconjugant TK18 isolate expressing quinolone resistance-mediating gene aac(6')-Ib-cr by Etest; procedure, shortened: as §1
[19] = test system: Klebsiella; test: Antimicrobial activity against extended-spectrum-beta-lactamase-producing Klebsiella transconjugant TK20 isolate expressing quinolone resistance-mediating gene aac(6')-Ib-cr by Etest; procedure, shortened: as §1
[20] = test system: Klebsiella; test: Antimicrobial activity against extended-spectrum-beta-lactamase-producing Klebsiella transconjugant TK21 isolate expressing quinolone resistance-mediating gene aac(6')-Ib-cr by Etest; procedure, shortened: as §1
[21] = test system: Klebsiella; test: Antimicrobial activity against extended-spectrum-beta-lactamase-producing Klebsiella transconjugant TK22 isolate expressing quinolone resistance-mediating gene aac(6')-Ib-cr by Etest; procedure, shortened: as §1
[22] = test system: Klebsiella; test: Antimicrobial activity against extended-spectrum-beta-lactamase-producing Klebsiella transconjugant TK25 isolate expressing quinolone resistance-mediating gene aac(6')-Ib-cr by Etest; procedure, shortened: as §1
[23] = test system: Klebsiella; test: Antimicrobial activity against extended-spectrum-beta-lactamase-producing Klebsiella transconjugant TK5 isolate expressing quinolone resistance-mediating gene aac(6')-Ib-cr by Etest; procedure, shortened: as §1
[24] = test system: Klebsiella; test: Antimicrobial activity against extended-spectrum-beta-lactamase-producing Klebsiella transconjugant TK17 isolate expressing quinolone resistance-mediating gene aac(6')-Ib-cr by Etest; procedure, shortened: as §1
[25] = test system: Klebsiella; test: Antimicrobial activity against extended-spectrum-beta-lactamase-producing Klebsiella transconjugant TK12 isolate expressing quinolone resistance-mediating gene aac(6')-Ib-cr by Etest; procedure, shortened: as §1

Measured: MIC

O=C(O)c1cn(C2CC2)c2cc(N3CCNCC3)c(F)cc2c1=O [CIPROFLOXACIN]
0.125 µg/mL: all assays above
